Screens (PubChem BioAssay)
Autophagy HCS: alters autophagy in cells; MEF GFP-LC3 puncta imaging; test concentration mostly 10 µM; calls only at 10 µM (by protocol); 190,000 tested, 0.98% active; AID 463193;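 active = percentage of spot-positive cells more than 3 SD above its plate mean, without a fluorescence outlier flag or 80% toxicity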;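 note: spot-positive cell cutoff set from DMSO-treated cells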
HCT116 PTEN-null: suppresses growth of cells with PTEN deletion; HCT116 PTEN-null viability, CellTiter-Glo, 60 h; hits give low values; viability, % at 10 µM; 140,000 tested, 1.2% active;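 active = viability at or below a set limit, 4 SD under the median of all tested compounds, cut at about 3.7% in these data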;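 note: PTEN knockout HCT116 line with beta catenin targeted HCT116 as companion control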
Lmaj promast: Leishmania major promastigote growth inhibition. Leishmania major promastigotes, resazurin fluorescence viability. inhibition, % at 10 µM. 200,000 tested, 9% active; in the data active = inhibition above about 50%;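 note: promastigotes grown with compound for 44 hours at 28 °C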
bCat KO growth: beta-catenin-lacking colon tumor cell growth suppression. HCT116 beta-catenin knockout viability, CellTiter-Glo, 60 h; hits give low values. viability, % at 10 µM. 140,000 tested, 1.5% active. AID 818;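 active = viability at or under a set limit, the compound median less 4 SD, cut at about 6% in these data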;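 note: 0% = Hyamine 1622 control at 20 µM and 100% = untreated cell control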
Dynein transport: blocks dynein driven cargo transport along microtubules; 3617.4 mouse cells, GR-EGFP nuclear translocation imaging; test concentration mostly 20 µM; stimulated with dexamethasone, 1 µM; hits give low values; z-score, hits read low; 220,000 tested, 0.47% active; AID 1381;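 active = plate z-score of nuclear minus cytoplasmic receptor signal below a set negative limit, without overly bright fluorescence or cell loss, cut at about -3.5 in these data, passing the limit was not always enough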;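 note: z-score of nuclear minus cytoplasmic ring GR-EGFP intensity difference per well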
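Also added – dexamethasone, 1.0 µM final · Buffer or medium – tet-free, stripped-serum medium · Schedule – induction 48 h, compound 1 h, agonist 30 min · Detection – formaldehyde fixation, Hoechst nuclear stain, 10x automated fluorescence imaging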
The depositor's hits bear a star. Sampled rows, rich in hits. Any-hit rate of the full collection: about 9.2%.

`CC(CN1CCCC(C(N)=O)C1)c1ccccc1` (stereo not given) gave Autophagy HCS inactive, HCT116 PTEN-null 98, Lmaj promast 25, bCat KO growth 104 and Dynein transport -1.2.
COc1ccc(-c2[nH]c(-c3cccc(OC)c3)nc2SCC(=O)NC2CCCC2)cc1 was read as Autophagy HCS inactive, HCT116 PTEN-null 74, Lmaj promast 58*, bCat KO growth 85 and Dynein transport 2.3.
COc1cccc2sc(Nc3nnc(-c4cccs4)o3)nc12 was read as Autophagy HCS active, HCT116 PTEN-null 8, Lmaj promast 96*, bCat KO growth 2.6* and Dynein transport 1.
CC(C)(C)N=C1NC(=NC(C)(C)C)c2ccccc21 was read as Autophagy HCS inactive, HCT116 PTEN-null 49, Lmaj promast 66*, bCat KO growth 59 and Dynein transport -0.2.
Screening COc1ccc(Br)cc1C(=O)Nc1cccc(NC(=O)c2ccco2)c1 returned Autophagy HCS inactive, HCT116 PTEN-null 92, Lmaj promast -8, bCat KO growth 89 and Dynein transport -0.93.
For N#Cc1ccc(-c2cccs2)nc1SCc1cccnc1 the results were Dynein transport -0.21.
Screening c1ccc(-c2ccccc2OCCCN2CCCCC2)cc1 returned Autophagy HCS inactive, HCT116 PTEN-null 62, Lmaj promast 95*, bCat KO growth 64 and Dynein transport -0.23.
Screening CC(O)CNCCCOc1cccc(Oc2ccccc2)c1 (stereo not given) returned Autophagy HCS inactive, Lmaj promast 99* and Dynein transport -0.17.
`CC1CC(C)(C)N(C(=O)CSc2ccc(-c3ccc(F)cc3)nn2)c2ccccc21` (stereo not given) gave Autophagy HCS inactive, HCT116 PTEN-null 4, Lmaj promast 7, bCat KO growth 4.9* and Dynein transport -0.73.
`O=C(O)CCC(=O)Nc1ccc(Cc2ccc(NC(=O)CCC(=O)O)c(O)c2)cc1O` gave Autophagy HCS inactive, HCT116 PTEN-null 103, Lmaj promast -6, bCat KO growth 92 and Dynein transport -0.66.
For C[n+]1ccc(/C=N/Nc2nc(Cl)c(C#N)c(Cl)c2Cl)cc1 the results were Autophagy HCS inactive, Lmaj promast 1 and Dynein transport -1.2.
COc1cccc(C2C3=C(N=c4s/c(=C\c5ccc(OCC(=O)O)cc5)c(=O)n42)c2ccccc2CC3)c1 (stereo not given) was read as Dynein transport -0.97.
CSc1nnc(SCC#N)s1 was read as Dynein transport 0.58.
Screening CCCc1cc(N2CCN(C(=O)c3ccco3)CC2)n2c(nc3ccccc32)c1C#N returned Autophagy HCS inactive, HCT116 PTEN-null 70, Lmaj promast 71*, bCat KO growth 71 and Dynein transport -0.056.
Clc1ccc(CN2C3=NCCCN3c3ccccc32)cc1Cl was read as Autophagy HCS inactive, Lmaj promast 51* and Dynein transport 0.14.
`CC(=O)c1ccc(OCC(C)Oc2ccc(C#N)cc2)cc1` (stereo not given) gave Dynein transport 0.26.
Screening Cc1ccc(S(=O)(=O)CCC(=O)c2ccc(O)cc2O)cc1 returned Autophagy HCS inactive, HCT116 PTEN-null 30, Lmaj promast 100*, bCat KO growth 45 and Dynein transport -2.
`NS(=O)(=O)c1ccc(CCNC(=O)c2ccccc2F)cc1` gave Autophagy HCS inactive, HCT116 PTEN-null 104, Lmaj promast 0, bCat KO growth 103 and Dynein transport 0.44.
Cc1cc(=O)oc(C)c1C(=O)Nc1ccccc1F was read as Dynein transport 0.6.
For O=[N+]([O-])c1ccccc1S(=O)(=O)N1CCN(CC2CC=CCC2)CC1 (stereo not given) the results were Autophagy HCS inactive, Lmaj promast -4 and Dynein transport -0.34.
Screening CCOC(=O)N1CCN(S(=O)(=O)c2ccc(C(=O)NNc3nc4c(C)cc(C)cc4s3)cc2)CC1 returned Autophagy HCS inactive, HCT116 PTEN-null 9, Lmaj promast 88*, bCat KO growth 9 and Dynein transport 1.2.
`COC(=O)c1ccccc1NC(=S)NC(NC(=O)c1ccco1)C(Cl)(Cl)Cl` (stereo not given) gave Autophagy HCS inactive, HCT116 PTEN-null 102, Lmaj promast 20, bCat KO growth 86 and Dynein transport 0.89.
Screening CCCCc1ccc(NC(=S)Nc2ccc(Cl)c(S(=O)(=O)N(C)C)c2)cc1 returned Autophagy HCS inactive, HCT116 PTEN-null 49, Lmaj promast 87*, bCat KO growth 58 and Dynein transport -0.96.
Screening COc1cccc(C(=O)CSc2nnnn2C2CCCCC2)c1 returned Autophagy HCS inactive, HCT116 PTEN-null 98, Lmaj promast -6, bCat KO growth 87 and Dynein transport -0.73.
`Cc1csc(NC(=O)Cn2nc(C)c([N+](=O)[O-])c2C)n1` gave Autophagy HCS inactive, Lmaj promast -3 and Dynein transport -0.89.
`Cc1cc(Cl)c(S(=O)(=O)N2CCN(c3cccc(C)c3C)CC2)cc1OCC(N)=O` gave Autophagy HCS inactive, HCT116 PTEN-null 68, Lmaj promast 95*, bCat KO growth 58 and Dynein transport 0.061.
CC1=CC(C)(C)[N+](C)(C)c2ccc(C)cc21 was read as Autophagy HCS inactive, Lmaj promast -1 and Dynein transport -0.016.
For Clc1ccc(-c2cn(-c3ccccc3)c3[n+]2CCS3)cc1 the results were Autophagy HCS inactive, Lmaj promast 70* and Dynein transport -0.63.
`CCn1nc(C(=O)NNC(=O)COc2ccc(OC)cc2)c2ccccc2c1=O` gave Autophagy HCS inactive, HCT116 PTEN-null 100, Lmaj promast -7, bCat KO growth 89 and Dynein transport 0.09.
`C=CCNCCOCCSc1ccc(Cl)cc1` gave Autophagy HCS inactive, HCT116 PTEN-null 79, Lmaj promast 99*, bCat KO growth 81 and Dynein transport 1.8.
For c1ccc(-c2nc3ccccn3c2NC2CCCC2)nc1 the results were Autophagy HCS inactive, Lmaj promast 100* and Dynein transport -0.36.
`Cc1ccc(C(C)C)c(OCC(O)CN2CCOCC2)c1` (stereo not given) gave Autophagy HCS inactive, HCT116 PTEN-null 92, Lmaj promast 88*, bCat KO growth 97 and Dynein transport -0.064.
For CN(C)S(=O)(=O)c1cccc(NC(=O)NCCCl)c1 the results were Dynein transport -0.28.
COc1cccc(/C=N/NC(=O)C(=O)N2CCCC2)c1OC was read as Autophagy HCS inactive, HCT116 PTEN-null 90, Lmaj promast 2, bCat KO growth 85 and Dynein transport 2.1.
For CC(=O)Nc1ccc(C2=NNC(=Nc3cccc(S(=O)(=O)N(C)C)c3)SC2)cc1 the results were Autophagy HCS inactive, Lmaj promast -1 and Dynein transport 1.2.
